The values that follow come from ChEMBL document CHEMBL1629517, “Molecular properties prediction, synthesis and antimicrobial activity of some newer oxadiazole derivatives” (2010).

Test [1] concerns Bacillus subtilis. In words: Antibacterial activity against Bacillus subtilis ATCC 6633 at 200 ug/ml after 24 hrs by disc-diffusion method. Type of test: functional. The settings on record: ATCC 6633, 24 h, read-out: IZ. In general terms: Agar diffusion results depend on both activity and mobility in agar.
Test [2] relates to Bacillus subtilis. The test can be described thus: Antibacterial activity against Bacillus subtilis ATCC 6633 at 100 ug/ml after 24 hrs by disc-diffusion method. The conditions noted are these: ATCC 6633, 24 h, read-out: IZ. The format is functional.
The subject of test [3] is Staphylococcus aureus. In words: Antibacterial activity against Staphylococcus aureus ATCC 25923 after 24 hrs by broth dilution technique. The settings on record: ATCC 25923, 24 h. The format is functional. The method, boiled down: (§1)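 MIC by broth dilution: nutrient broth containing logarithmic two-fold serial dilutions of compound was inoculated with about 5 × 10⁵ c.f.u. of actively dividing bacteria.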

For test [4], the system named is Bacillus subtilis. The test can be described thus: Antibacterial activity against Bacillus subtilis ATCC 6633 after 24 hrs by broth dilution technique. Type of test: functional. The conditions noted are these: ATCC 6633, 24 h. Put shortly:
as §1
A general note: Dilution methods test growth across graded concentrations, often in twofold steps.

In test [5] the test system is Aspergillus niger. In words: Antifungal activity against Aspergillus niger at 100 ug/ml after 3 to 4 days by agar diffusion method. The settings on record: read-out: IZ.
Test [6] deals with Staphylococcus aureus. The test can be described thus: Antibacterial activity against Staphylococcus aureus ATCC 25923 after 18 to 24 hrs. The format is functional.
In test [7] the test system is Pseudomonas aeruginosa. The test can be described thus: Antibacterial activity against Pseudomonas aeruginosa ATCC 27853 at 200 ug/ml after 24 hrs by disc-diffusion method. The format is functional. The settings on record: ATCC 27853, 24 h, read-out: IZ.
The subject of test [8] is Candida albicans. In words: Antifungal activity against Candida albicans at 200 ug/ml after 48 hrs by agar diffusion method. Type of test: functional. The conditions noted are these: read-out: IZ. The method, boiled down:
(§2)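 Agar well diffusion on Sabouraud agar (peptone 1 g, D-glucose 4 g, agar 2 g per 100 ml water, pH 5.7). Plates were lawned with a saline suspension of spores, excess was decanted, and plates were dried 1 h at 37 °C. Compounds in DMSO went into punched wells, and inhibition zones were measured against controls, with voriconazole as standard.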

Test [9] has as its system Aspergillus niger. In words: Antifungal activity against Aspergillus niger at 200 ug/ml after 48 hrs by agar diffusion method. Type of test: functional. The conditions noted are these: read-out: IZ. Put shortly: as §2
For test [10], the system named is Escherichia coli. The test can be described thus: Antibacterial activity against Escherichia coli ATCC 25922 after 24 hrs by broth dilution technique. The format is functional. The settings on record: ATCC 25922, 24 h. Put shortly:
as §1

In test [11] the test system is Staphylococcus aureus. In words: Antibacterial activity against Staphylococcus aureus ATCC 25923 at 100 ug/ml after 24 hrs by disc-diffusion method. Type of test: functional. The conditions noted are these: ATCC 25923, 24 h, read-out: IZ.
The subject of test [12] is Candida albicans. The test can be described thus: Antifungal activity against Candida albicans at 100 ug/ml after 48 hrs by agar diffusion method. Type of test: functional. The conditions noted are these: read-out: IZ. The method, boiled down: as §2
The subject of test [13] is Staphylococcus aureus. In words: Antibacterial activity against Staphylococcus aureus ATCC 25923 at 200 ug/ml after 24 hrs by disc-diffusion method. The conditions noted are these: ATCC 25923, 24 h, read-out: IZ. Type of test: functional.
In test [14] the test system is Pseudomonas aeruginosa. In words: Antibacterial activity against Pseudomonas aeruginosa ATCC 27853 at 100 ug/ml after 24 hrs by disc-diffusion method. Type of test: functional. The conditions noted are these: ATCC 27853, 24 h, read-out: IZ.
Test [15] deals with Pseudomonas aeruginosa. In words: Antibacterial activity against Pseudomonas aeruginosa ATCC 27853 after 24 hrs by broth dilution technique. The format is functional. The settings on record: ATCC 27853, 24 h. Put shortly:
as §1

In test [16] the test system is Escherichia coli. In words: Antibacterial activity against Escherichia coli ATCC 25922 after 18 to 24 hrs. The format is functional.
The test system of test [17] is Bacillus subtilis. In words: Antibacterial activity against Bacillus subtilis ATCC 6633 after 18 to 24 hrs. Type of test: functional.
For test [18], the system named is Candida albicans. In words: Antifungal activity against Candida albicans after 48 hrs. The format is functional.
For test [19], the system named is Escherichia coli. The test can be described thus: Antibacterial activity against Escherichia coli ATCC 25922 at 100 ug/ml after 24 hrs by disc-diffusion method. The format is functional. The settings on record: ATCC 25922, 24 h, read-out: IZ.
The subject of test [20] is Aspergillus niger. In words: Antifungal activity against Aspergillus niger after 48 hrs. The format is functional.
Test [21] has as its system Escherichia coli. In words: Antibacterial activity against Escherichia coli ATCC 25922 at 200 ug/ml after 24 hrs by disc-diffusion method. The settings on record: ATCC 25922, 24 h, read-out: IZ. The format is functional.
Test [22] has as its system Pseudomonas aeruginosa. In words: Antibacterial activity against Pseudomonas aeruginosa ATCC 27853 after 18 to 24 hrs. The format is functional.

In brackets after ≈: the same amount, converted by molar mass.

In the case of `COc1cc(/C=C/C(=O)c2ccc(O)cc2)ccc1OCc1nnc(-c2ccccc2)o1`, the zone of inhibition at 200 µg/mL in the test on Bacillus subtilis [1] was 15 mm; with Pseudomonas aeruginosa [7], 27 mm; in the test on Candida albicans [8] it was 18 mm; in the test on Aspergillus niger [9], 24 mm; in the test on Staphylococcus aureus [13] it was 18 mm; in the test on Escherichia coli [21] it was 23 mm. Also, the zone of inhibition at 100 µg/mL is 13 mm with Bacillus subtilis [2]; 22 mm in the test with Aspergillus niger [5]; 17 mm with Staphylococcus aureus [11]; 16 mm with Candida albicans [12]; 25 mm in the test on Pseudomonas aeruginosa [14]; 21 mm in the test on Escherichia coli [19]. The minimum inhibitory concentration (MIC) was 25 µg/mL (≈ 58.4 µM) against Staphylococcus aureus [3]; 12.5 µg/mL (≈ 29.2 µM) against Bacillus subtilis [4]; 12.5 µg/mL (≈ 29.2 µM) in the test with Escherichia coli [10]; 25 µg/mL (≈ 58.4 µM) with Pseudomonas aeruginosa [15]; 12.5 µg/mL (≈ 29.2 µM) with Candida albicans [18]; 25 µg/mL (≈ 58.4 µM) against Aspergillus niger [20]. Besides, the minimum bactericidal concentration (MBC) came to 50 µg/mL (≈ 117 µM) in the test with Staphylococcus aureus [6], 50 µg/mL (≈ 117 µM) against Escherichia coli [16], 25 µg/mL (≈ 58.4 µM) in the test on Bacillus subtilis [17] and 50 µg/mL (≈ 117 µM) with Pseudomonas aeruginosa [22]. Moreover, the MFC against Candida albicans [18] came out at 25 µg/mL (≈ 58.4 µM); with Aspergillus niger [20], 50 µg/mL (≈ 117 µM).

In the case of `COc1cc(/C=C/C(=O)c2ccc(O)cc2)ccc1OCc1nnc(-c2ccccc2O)o1`, the zone of inhibition at 200 µg/mL in the test on Bacillus subtilis [1] was determined as 18 mm; in the test with Pseudomonas aeruginosa [7] it was 28 mm; in the test on Candida albicans [8], 24 mm; in the test with Aspergillus niger [9] it was 29 mm; in the test on Staphylococcus aureus [13] it was 20 mm; in the test on Escherichia coli [21], 24 mm. Also, the zone of inhibition at 100 µg/mL in the test with Bacillus subtilis [2] was determined as 16 mm; with Aspergillus niger [5] it was 27 mm; with Staphylococcus aureus [11], 19 mm; in the test with Candida albicans [12], 21 mm; in the test with Pseudomonas aeruginosa [14] it was 27 mm; in the test with Escherichia coli [19] it was 23 mm. Also, the MIC was 6 µg/mL (≈ 13.5 µM) in the test with Staphylococcus aureus [3]; 6 µg/mL (≈ 13.5 µM) in the test on Bacillus subtilis [4]; 12.5 µg/mL (≈ 28.1 µM) against Escherichia coli [10]; 6 µg/mL (≈ 13.5 µM) in the test on Pseudomonas aeruginosa [15]; 6 µg/mL (≈ 13.5 µM) in the test with Candida albicans [18]; 6 µg/mL (≈ 13.5 µM) against Aspergillus niger [20]. The MBC in the test with Staphylococcus aureus [6] was found to be 12.5 µg/mL (≈ 28.1 µM); against Escherichia coli [16] it was 25 µg/mL (≈ 56.3 µM); in the test with Bacillus subtilis [17] it was 12.5 µg/mL (≈ 28.1 µM); in the test with Pseudomonas aeruginosa [22], 12.5 µg/mL (≈ 28.1 µM). Further, the MFC in the test on Candida albicans [18] and with Aspergillus niger [20] was 12.5 µg/mL (≈ 28.1 µM) each time.

Turning to `COc1cc(/C=C/C(=O)c2ccc(O)cc2)ccc1OCc1nnc(COc2ccccc2)o1`, the zone of inhibition at 200 µg/mL came out at 16 mm in the test with Bacillus subtilis [1]; 27 mm in the test with Pseudomonas aeruginosa [7]; 19 mm in the test on Candida albicans [8]; 24 mm in the test with Aspergillus niger [9]; 18 mm with Staphylococcus aureus [13]; 22 mm in the test with Escherichia coli [21]. Further, the zone of inhibition at 100 µg/mL with Bacillus subtilis [2] is 14 mm; with Aspergillus niger [5], 22 mm; in the test on Staphylococcus aureus [11], 17 mm; in the test with Candida albicans [12], 17 mm; with Pseudomonas aeruginosa [14] it was 25 mm; in the test on Escherichia coli [19] it was 20 mm. Moreover, the MIC came to 6 µg/mL (≈ 13.1 µM) against Staphylococcus aureus [3]; 12.5 µg/mL (≈ 27.3 µM) in the test with Bacillus subtilis [4]; 6 µg/mL (≈ 13.1 µM) against Escherichia coli [10]; 12.5 µg/mL (≈ 27.3 µM) in the test on Pseudomonas aeruginosa [15]; 12.5 µg/mL (≈ 27.3 µM) in the test with Candida albicans [18]; 6 µg/mL (≈ 13.1 µM) in the test with Aspergillus niger [20]. The MBC is 12.5 µg/mL (≈ 27.3 µM) in the test with Staphylococcus aureus [6], 12.5 µg/mL (≈ 27.3 µM) in the test with Escherichia coli [16], 25 µg/mL (≈ 54.5 µM) against Bacillus subtilis [17] and 25 µg/mL (≈ 54.5 µM) against Pseudomonas aeruginosa [22]. Further, the MFC with Candida albicans [18] amounted to 25 µg/mL (≈ 54.5 µM); in the test with Aspergillus niger [20] it was 12.5 µg/mL (≈ 27.3 µM).

A word on the MIC: it is the lowest concentration that inhibits growth of the organism. Lower therefore signals greater potency. In general, MBC refers to the lowest tested concentration that kills the bacteria rather than only halting them. High values mean less potent killing, low ones more potent killing. One may read the MFC as the lowest tested concentration that kills the fungus rather than only halting it. High values mean less potent killing, low ones more potent killing.
